ChEMBL document CHEMBL1143177, “Antitumor effects of curcumin and structurally beta-diketone modified analogs on multidrug resistant cancer cells” (Bioorg Med Chem Lett, 2008)

Tests used:
MCF7 = assay: Growth inhibition of human MCF7 cells after 72 hrs by MTS assay; conditions: MCF7, 72 h
MCF7R = assay: Growth inhibition of human multidrug-resistant MCF7R cells after 72 hrs by MTS assay
[1] = Growth inhibition of human HA22T/VGH cells after 72 hrs by MTS assay
[2] = target: Transcription factor p65 (Homo sapiens) (UniProt Q04206); assay: Reduction in DNA binding activity of NF-kappaB p65 subunit in human HA22T/VGH cells after 4 hrs relative to control; assay type: cell-based; conditions: concentration not given here
In short: (§1)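 HA22T/VGH cells, which have constitutively active NF-κB, were exposed to compounds at 20 µM for 1.5 or 4 h. DNA-binding activity of the NF-κB p65 subunit was measured and expressed as percent of untreated control.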

[3] = target: Transcription factor p65 (Homo sapiens) (UniProt Q04206); assay: Reduction in DNA binding activity of NF-kappaB p65 subunit in human HA22T/VGH cells after 1.5 hrs relative to control; assay type: cell-based; conditions: concentration not given here
In short: as §1

Sequence of Transcription factor p65 (Homo sapiens) (Q04206 whole entry): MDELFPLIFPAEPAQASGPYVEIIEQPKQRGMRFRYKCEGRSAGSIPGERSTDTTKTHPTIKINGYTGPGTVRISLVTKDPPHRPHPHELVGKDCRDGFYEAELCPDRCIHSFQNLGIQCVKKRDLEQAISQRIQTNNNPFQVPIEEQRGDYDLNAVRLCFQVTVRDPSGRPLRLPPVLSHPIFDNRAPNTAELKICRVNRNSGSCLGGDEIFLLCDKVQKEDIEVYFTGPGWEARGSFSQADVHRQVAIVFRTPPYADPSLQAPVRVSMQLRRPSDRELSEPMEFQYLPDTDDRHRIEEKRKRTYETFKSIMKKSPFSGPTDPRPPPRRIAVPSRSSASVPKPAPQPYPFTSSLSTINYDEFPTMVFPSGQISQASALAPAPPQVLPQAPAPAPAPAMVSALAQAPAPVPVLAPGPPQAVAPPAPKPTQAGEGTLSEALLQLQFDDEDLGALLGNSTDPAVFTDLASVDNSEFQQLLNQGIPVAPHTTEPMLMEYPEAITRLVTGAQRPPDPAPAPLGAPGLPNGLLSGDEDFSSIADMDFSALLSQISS

IC50 (MCF7)	IC50 (MCF7R)	inhibition [2]	inhibition [3]	Compound	IC70 (MCF7)	IC70 (MCF7R)	IC50 [1]	IC70 [1]
93 µM	67.6 µM			CCNC(=C\C(=O)/C=C/c1ccc(O)c(OC)c1)/C=C/c1ccc(O)c(OC)c1	> 100 µM	88.8 µM	26.1 µM	64.4 µM
49.9 µM	54.7 µM			COc1cc(/C=C/C(=O)/C=C(N)/C=C/c2ccc(O)c(OC)c2)ccc1O	68.1 µM	81.8 µM	33 µM	41.1 µM
29.3 µM	26.2 µM			COc1cc(/C=C/C(=O)CC(=O)/C=C/c2ccc(O)c(OC)c2)ccc1O [CURCUMIN]	51.7 µM	46.2 µM	17.4 µM	24.6 µM
> 100 µM	> 100 µM			COc1cc(/C=C/C(=O)/C=C(/C=C/c2ccc(O)c(OC)c2)NC(C)c2ccccc2)ccc1O (stereo unspecified)	> 100 µM	> 100 µM	> 100 µM	> 100 µM
70.3 µM	49.8 µM			COc1cc(/C=C/C(=O)/C=C(/C=C/c2ccc(O)c(OC)c2)NC(C)C)ccc1O	93.5 µM	79.5 µM	26.3 µM	29.8 µM
36.3 µM	39 µM			CO/N=C(\C=C\c1ccc(O)c(OC)c1)CC(/C=C/c1ccc(O)c(OC)c1)=N/OC	43.4 µM	52.8 µM	32.9 µM	40.4 µM
> 100 µM	> 100 µM			COc1cc(/C=C/C(=O)/C=C(/C=C/c2ccc(O)c(OC)c2)NCc2ccccc2)ccc1O	> 100 µM	> 100 µM	> 100 µM	> 100 µM
13.1 µM	12 µM			COc1cc(/C=C/c2cc(/C=C/c3ccc(O)c(OC)c3)on2)ccc1O	23.2 µM	24.7 µM	12.8 µM	18.3 µM
7.1 µM	9.3 µM	64.3%	33.7%	COc1cc(/C=C/C(CC(/C=C/c2ccc(O)c(OC)c2)=N/OCc2ccccc2)=N\OCc2ccccc2)ccc1O	9.2 µM	12.9 µM	5.9 µM	8.4 µM
